SIRT5 block: SIRT5 desuccinylase inhibitors, primary screen, biochemical, fluorescence imaging, single point, set 5. Purified SirT5, succinyl-peptide AMC, trypsin-coupled fluorescence. hit rate 1.1% among 330,000. NAD-dependent protein deacylase sirtuin-5, mitochondrial (Homo sapiens), Q9NXA8. AID 652115, 2013. inhibition, % at 15 µM; in the data active = inhibition above about 15%; inconclusive = no clear call, values can overlap the other calls
Target sequence (Q9NXA8 whole entry, looked up): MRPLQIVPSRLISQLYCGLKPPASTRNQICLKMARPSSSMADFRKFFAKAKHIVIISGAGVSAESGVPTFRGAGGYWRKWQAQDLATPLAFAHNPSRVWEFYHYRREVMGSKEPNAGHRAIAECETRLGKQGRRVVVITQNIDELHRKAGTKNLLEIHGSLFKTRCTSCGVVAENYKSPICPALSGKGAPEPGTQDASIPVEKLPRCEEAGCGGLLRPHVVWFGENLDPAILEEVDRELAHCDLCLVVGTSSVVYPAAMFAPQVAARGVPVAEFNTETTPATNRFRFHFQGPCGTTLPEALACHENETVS
DENV2 CPE: inhibitors of DENV2 cytopathic effect, primary screen, cell-based, plate reader, single concentration | DENV2-infected cells, cytopathic effect rescue | CPE inhibition, % at 9.99 µM | hit rate 1.7% among 350,000 | AID 651640, 2012; in the data active = CPE inhibition above about 20%, passing the limit was not always enough; inconclusive = no clear call, values can overlap the other calls; tested in BHK-21 cells;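 also: 0% = median of neutral control wells and 100% = median of positive control wells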
E-sel inducer: E-selectin induction in HUVECs, primary screen, imaging, HUVEC, immunofluorescence imaging, single point. P16581. normalized: neutral wells 0, TNF-alpha wells 100. activation, % at 7.58 µM. hit rate 0.37% among 260,000. AID 686992, 2013;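 active = mean E-selectin-positive cell signal at least 10% of the positive control, reached in at least 60% of replicates, without over 20% cell loss; inconclusive = no rule given, readout overlaps actives, possibly toxicity-flagged; inactive = the rest, including those meeting only one limit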
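assay system = HUVEC, human umbilical vein endothelial cells | input = 3,000 HUVEC seeded per well | medium = EGM-2 growth medium on 0.1% gelatin-coated wells | dosing = one compound dose added by pin transfer | signal = immunofluorescence imaging | read-out basis = % PE-positive cells | control set = TNF-alpha, DMSO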
Active calls of the source: *; ? = inconclusive; · = not tested or not shown; ! = a repeat was not active. This is a sample that favours compounds with a hit; in the whole collection about 2.8% have one here.

SMILES	SIRT5 block	DENV2 CPE	E-sel inducer
C[C@@H]1CN([C@H](C)CO)C(=O)Cc2cc(NC(=O)Nc3cccc4ccccc34)ccc2O[C@H]1CN(C)C(=O)NC1CCCCC1	3	-9	-1
C[C@H](CO)N1C[C@H](C)[C@H](CN(C)Cc2ccc(C(F)(F)F)cc2)Oc2ccc(N(C)C)cc2C1=O	·	40*	0
Cc1ccc(Cn2c(=O)c3ccccc3n3c(CCC(=O)O)nnc23)cc1	·	-2	0
C[C@H](CO)N1C[C@H](C)[C@H](CN(C)C(=O)Cc2ccccc2)OCCCC[C@H](C)Oc2ccc(NC(=O)C3CCCCC3)cc2C1=O	·	2	0
CN(C)C(=O)C[C@@H]1C[C@H]2c3cc(NC(=O)CC4CC4)ccc3O[C@H]2[C@@H](CO)O1	-1	1	0
COc1cccc(C#Cc2ccc3c(c2)O[C@H](CN(C)C(=O)c2ccccn2)[C@H](C)CN([C@@H](C)CO)S3(=O)=O)c1	·	1	0
CO[C@H]1CN(C)C(=O)c2cc(NC(=O)c3ccc(-c4ccccc4)cc3)ccc2OC[C@@H](C)NC[C@@H]1C	103*	2	0
CCCNC(=O)N1C[C@@H]2[C@H](c3ccccc31)[C@@H](CO)N2CC1CCCC1	-6	18	0
CCOc1ccccc1C(=O)Nc1ccc2nc3n(c(=O)c2c1)CCCCC3	23*	-4	1
C[C@@H]1CN([C@H](C)CO)C(=O)c2cccc(NC(=O)Nc3ccccc3)c2O[C@H]1CN(C)Cc1ccncc1	-1	-7	0
C[C@H]1CCCCO[C@H](CN(C)C(=O)CCCN(C)C)[C@@H](C)CN([C@@H](C)CO)C(=O)c2cc(NC(=O)c3ccccc3)ccc2O1	0	53*	3
C[C@H]1CN([C@@H](C)CO)C(=O)Cc2cc(NC(=O)NC3CCCCC3)ccc2O[C@@H]1CN(C)Cc1ccc(-c2ccccc2)cc1	0	31*	0
N#Cc1ccc(-c2nc3ccc(Br)cn3c2Cc2ccccc2C(F)(F)F)cc1	-3	5	0
Cc1cccc(Nc2nnc(SCC(=O)c3c(N)n(C4CC4)c(=O)[nH]c3=O)s2)c1	16*	3	·
O=C(C[C@@H]1C[C@@H]2c3cc(NC(=O)Nc4ccccc4F)ccc3O[C@@H]2[C@H](CO)O1)NCC1CC1	4	68*	0
COc1ccc(CNC(=O)/C=C/[C@H]2O[C@@H](n3cnc4c(NC(=O)c5ccccc5)ncnc43)[C@H](O)[C@@H]2O)cc1	-4	?	0
CC(C)CC#Cc1ccc2c(c1)O[C@@H](CN(C)Cc1ccccc1F)[C@H](C)CN([C@H](C)CO)S2(=O)=O	22*	-4	2
CN(C)CC(=O)Nc1ccc2c(c1)[C@@H]1C[C@@H](CC(=O)N3CCOCC3)O[C@@H](CO)[C@@H]1O2	·	11	0
Nc1nc2c(ncn2[C@@H]2O[C@H](CNCc3ccccc3)[C@@H](O)[C@H]2O)c(=O)[nH]1	1	-4	0
N#C[C@@H]1[C@H](c2ccc(C3=CCCCC3)cc2)[C@H](CO)N1S(=O)(=O)c1cccc(F)c1	5	-1	0
C[C@@H]1CCCCO[C@H](CN(C)CC2CCCCC2)[C@@H](C)CN([C@H](C)CO)C(=O)c2cc(NC(=O)Nc3ccccc3)ccc2O1	5	21*	0
C[C@@H]1CN([C@@H](C)CO)C(=O)Cc2cc(NC(=O)C3CC3)ccc2O[C@H]1CN(C)Cc1ccncc1	-3	5	0
CN(C)CCCNc1oc(-c2ccccc2Cl)nc1S(=O)(=O)c1ccccc1	8	5	0
N#C[C@H]1[C@@H](c2ccc(C#CC3CCCCC3)cc2)[C@@H](CO)N1C(=O)Cc1ccccn1	0	1	·
Cc1ccc(S(=O)(=O)N2CCN(C(=O)COC(=O)Cc3ccc(F)cc3)CC2)c(C)c1	4	0	0
SMILES	SIRT5 block	DENV2 CPE	E-sel inducer
Cc1ccc(CNC(=O)COC(=O)c2cc(=O)[nH]c3ccccc23)cc1	-4	-2	-1
C/C(=N\NC(=O)c1ccc(CSc2cccc3cccnc23)cc1)C1CCCCC1	-3	102*	-1
COCC#Cc1ccc2c(c1)O[C@@H](CN(C)Cc1ccncc1)[C@@H](C)CN([C@H](C)CO)S2(=O)=O	-2	-7	0
O=C(C1CC1)N1CC2(C1)[C@@H](c1ccccc1)[C@@H](CO)N2Cc1ccc(Cl)cc1	-5	-2	0
C[C@H]1CN([C@@H](C)CO)C(=O)c2cc(NC(=O)CCC(F)(F)F)ccc2O[C@@H]1CN(C)C(=O)Nc1ccc(F)cc1	5	2	1
C[C@H]1CN([C@@H](C)CO)S(=O)(=O)c2ccc(C#Cc3ccncc3)cc2O[C@@H]1CN(C)S(=O)(=O)c1ccc(F)cc1	-2	-9	·
CCS(=O)(=O)NCC[C@H]1CC[C@@H](NC(=O)C2CCC2)[C@H](CO)O1	8	5	0
CO[C@H](CN(C)Cc1cc(F)ccc1F)[C@@H](C)CN(C(=O)Nc1ccc(F)cc1)[C@@H](C)CO	-2	2	0
O=C(CC1C[C@H](C(=O)N2CCCCC2)[C@@]2(CCc3ccccc3)c3[nH]c4ccccc4c3CCN2C1=O)NCCC1=CCCCC1 (stereo partly drawn)	-2	-1	0
COc1ccc(S(=O)(=O)N2CCOCC2)cc1NC(=O)c1cccc2c(=O)c(C)c(-c3ccccc3)oc12	27*	-3	0
C[C@H](CO)N1C[C@H](C)[C@H](CN(C)Cc2ccc(C(=O)O)cc2)Oc2ccc(NC(=O)Nc3ccccc3)cc2C1=O	-3	-12	0
C[C@@H]1CN([C@@H](C)CO)C(=O)c2cccc(NC(=O)c3ccncc3)c2O[C@@H]1CN(C)Cc1ccc(C(=O)Nc2ccccc2N)cc1	-2	14	11
N#Cc1c(N)[nH]c(C(=O)c2ccccc2)c1-c1ccc(Br)cc1	1	57*	0
CC(C)CC#Cc1cnc2c(c1)C(=O)N([C@H](C)CO)C[C@H](C)[C@H](CN(C)C(=O)c1cccnc1)O2	6	-2	0
C[C@@H]1CCCCO[C@@H](CN(C)C(=O)Nc2ccc(F)cc2)[C@H](C)CN([C@H](C)CO)C(=O)c2cc(NC(=O)Nc3ccc(F)cc3)ccc2O1	3	65*	·
CCC(=O)Nc1ccc2c(c1)OC[C@@H](C)N(C(=O)Cc1ccccn1)C[C@@H](C)[C@H](OC)CN(C)C2=O	-4	10	0
CCC(=O)Nc1ccc2c(c1)C(=O)N(C)C[C@H](OC)[C@H](C)CN(Cc1ccccc1OC)[C@@H](C)CO2	0	22*	0
CC1(C(=O)NS(=O)(=O)Cc2ccccc2)CCN1C(=O)c1ccc(C2CCCCC2)cc1 (stereo not drawn)	1	-5	0
Cc1ccc(CN2CC(=O)N3[C@@H](CO)[C@H](c4ccc(-c5ccccc5F)cc4)[C@@H]3C2)cc1	15*	-13	0
Cc1noc(C)c1NC(=O)N(C)C[C@H]1OCCCC[C@@H](C)Oc2ccc(NC(=O)Nc3cccc4ccccc34)cc2C(=O)N([C@@H](C)CO)C[C@H]1C	·	-3	0
CCNC(=O)C[C@H]1CC[C@H]2[C@H](COc3ccc(NC(=O)c4ccc(C(F)(F)F)cc4)cc3C(=O)N2C)O1	-3	-7	0
COc1cccc(CNC(=O)CCn2ccc3cc(S(=O)(=O)N4CCCC4)ccc32)c1	-4	-2	·
COc1ccc(NC(=O)N2CC3(C2)CN(C(=O)c2cccnc2)[C@H](CO)c2[nH]c4cc(OC)ccc4c23)cc1	-1	6	0

Compound activity: PubChem, Broad Institute
